Results as given in ChEMBL document CHEMBL1129953, “Heteroaromatic analogs of 1-[2-(diphenylmethoxy)ethyl]- and 1-[2-[bis(4-fluorophenyl)methoxy]ethyl]-4-(3-phenylpropyl)piperazines (GBR 12935 and GBR 12909) as high-affinity dopamine reuptake inhibitors” (J Med Chem, 1997).

What was measured:
[1] = target: T1, Monoamine transporters; serotonin & dopamine (Rattus norvegicus) (UniProt P31652+P23977); assay: Ratio of reuptake inhibition of 5-HT with respect to DA; assay type: functional
[2] = target: T1, Monoamine transporters; serotonin & dopamine (Rattus norvegicus); assay: Ratio of binding affinity on SERT with respect to DA; assay type: protein assay
[3] = target: T2, Sodium-dependent serotonin transporter (Rattus norvegicus, UniProt P31652); assay: Binding affinity at the serotonin transporter using [125I]RTI-55 in rat caudate membranes.; assay type: cell membranes
Outline: (§1)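 Triplicate incubation 18–24 h at 4 °C, then filtration over PEI-presoaked GF/B filters. Eight-point inhibition curves (90–10% of control) give the IC50.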

[4] = target: T3, Sodium-dependent dopamine transporter (Rattus norvegicus, UniProt P23977); assay: Binding affinity at the dopamine transporter using [125I]RTI-55 in rat caudate membranes.; assay type: cell membranes
Outline: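 [125I]RTI-55 at 0.01 nM (SA 2200 Ci/mmol). […] Incubated in triplicate 18–24 h at 4 °C to equilibrium. Filtered over PEI-presoaked GF/B filters. Eight-point inhibition curves spanning 90% to 10% of control. IC50 reported.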

[5] = target: Sodium-dependent dopamine transporter (Rattus norvegicus) (UniProt P23977); assay: Ratio of reuptake inhibition on DA with respect to binding affinity of DA; assay type: functional
[6] = target: T3, Sodium-dependent dopamine transporter; assay: Reuptake inhibition at the dopamine transporter labeled with radioligand [3H]dopamine on synaptosomes obtained from rat caudate.; assay type: functional, subcellular, Brain
Outline: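 Rat caudate synaptosomes (10% sucrose homogenate, 1000g supernatant). [3H]DA at 5 nM final in Krebs-phosphate buffer pH 7.4 with ascorbic acid and 50 μM pargyline. Incubated 15 min at 25 °C. Nonspecific uptake defined with 1 μM GBR 12909. Filtered over GF/B filters and counted. IC50 reported.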

[7] = target: T2, Sodium-dependent serotonin transporter; assay: Binding affinity was determined at the Serotonin transporter labeled with radioligand [125 I] RTI-55; outline: as §1
[8] = target: T3, Sodium-dependent dopamine transporter; assay: Binding affinity was determined at the dopamine transporter labeled with radioligand [125 I] RTI-55
Outline: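 Incubated in triplicate 18–24 h at 4 °C to equilibrium. Filtered over PEI-presoaked GF/B filters. Eight-point inhibition curves spanning 90% to 10% of control. IC50 reported.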

[9] = target: T3, Sodium-dependent dopamine transporter; assay: Reuptake inhibition was determined at the dopamine transporter labeled with radioligand [3H]dopamine in nonstandard conditions on brain membranes obtained from rat; assay type: functional, Membrane
Outline: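 Synaptosomes preincubated with drug 60 min at 25 °C in Krebs-phosphate buffer with 1 mg/mL BSA. 5 nM [3H]DA then added for 20 min at 25 °C. Nonspecific uptake defined with 1 μM GBR 12909. Stopped by filtration. Mean ± SD of three independent experiments.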

[10] = target: T3, Sodium-dependent dopamine transporter; assay: Binding affinity was determined at the dopamine transporter labeled with radioligand [125 I] RTI-55 in nonstandard conditions
Outline: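 Run on rat caudate synaptosomes in Krebs-phosphate buffer with 1 mg/mL BSA. Drug preincubated 60 min at 25 °C, then 10 pM [125I]RTI-55 added for 20 min at 25 °C. Filtered over PEI-presoaked GF/B filters. Nonspecific binding defined with 1 μM GBR 12909. Mean ± SD of three independent experiments.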

[11] = Sigma receptor binding was determined by labeling with radioligand [3H](+)-pentazocine on frozen membranes obtained from frozen guinea pig brain

T2 sequence (P31652 whole entry): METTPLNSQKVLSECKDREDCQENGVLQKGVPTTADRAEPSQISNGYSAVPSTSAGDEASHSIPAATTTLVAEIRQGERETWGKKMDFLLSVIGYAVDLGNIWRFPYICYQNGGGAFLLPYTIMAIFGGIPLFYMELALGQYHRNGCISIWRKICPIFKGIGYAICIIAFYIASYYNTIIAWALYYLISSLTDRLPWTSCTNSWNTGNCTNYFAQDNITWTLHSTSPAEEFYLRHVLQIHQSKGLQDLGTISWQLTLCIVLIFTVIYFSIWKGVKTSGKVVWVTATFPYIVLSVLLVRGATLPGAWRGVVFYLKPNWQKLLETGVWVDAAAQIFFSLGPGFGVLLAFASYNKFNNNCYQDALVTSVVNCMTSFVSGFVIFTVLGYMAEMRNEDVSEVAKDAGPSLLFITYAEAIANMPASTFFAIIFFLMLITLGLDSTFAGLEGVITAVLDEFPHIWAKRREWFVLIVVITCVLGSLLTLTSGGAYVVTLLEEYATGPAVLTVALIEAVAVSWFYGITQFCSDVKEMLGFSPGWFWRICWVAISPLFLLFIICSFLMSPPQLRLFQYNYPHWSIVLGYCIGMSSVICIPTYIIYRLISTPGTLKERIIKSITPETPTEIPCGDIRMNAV
T3 sequence (P23977 whole entry): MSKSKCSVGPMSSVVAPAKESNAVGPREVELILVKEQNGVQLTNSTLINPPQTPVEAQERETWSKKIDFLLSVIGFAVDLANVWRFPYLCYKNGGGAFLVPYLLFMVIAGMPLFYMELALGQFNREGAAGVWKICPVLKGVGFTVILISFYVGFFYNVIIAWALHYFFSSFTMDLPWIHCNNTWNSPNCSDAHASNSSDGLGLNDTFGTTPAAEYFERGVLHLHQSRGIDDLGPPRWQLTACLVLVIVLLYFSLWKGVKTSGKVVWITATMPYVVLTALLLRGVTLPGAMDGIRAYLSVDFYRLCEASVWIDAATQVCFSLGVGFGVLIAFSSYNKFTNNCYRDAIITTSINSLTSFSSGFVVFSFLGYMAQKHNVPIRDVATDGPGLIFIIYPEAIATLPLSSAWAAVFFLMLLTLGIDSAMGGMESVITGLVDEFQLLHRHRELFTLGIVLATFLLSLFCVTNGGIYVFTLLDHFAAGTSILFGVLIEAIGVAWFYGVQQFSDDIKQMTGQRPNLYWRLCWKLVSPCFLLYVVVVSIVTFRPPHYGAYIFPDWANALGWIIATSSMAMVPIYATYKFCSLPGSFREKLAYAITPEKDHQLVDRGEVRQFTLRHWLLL
Sequence of Sodium-dependent dopamine transporter (Rattus norvegicus) (P23977 whole entry): as above
T1 sequence (P23977 whole entry, looked up): as the sequence (P23977 whole entry) above
T1 sequence (P31652 whole entry, looked up): as the sequence (P31652 whole entry) above

SMILES | Ratio [1] | Ratio [2] | IC50 [3] [nM] | IC50 [4] [nM] | Ratio [5] | IC50 [6] [nM] | IC50 [7] [nM] | IC50 [8] [nM] | IC50 [9] [nM] | IC50 [10] [nM] | IC50 [11] [nM]
c1ccc(C(OCCN2CCN(Cc3nc4ccccc4[nH]3)CC2)c2ccccc2)cc1 | 110 | 41 | 1880 | 46 | 0.8 | 37 | – | – | – | – | –
Fc1ccc(C(OCCN2CCN(C/C=C/c3cccs3)CC2)c2ccc(F)cc2)cc1 | 29 | 40 | – | – | 5.9 | 13 | 88 | 2.2 | – | – | –
Fc1ccc(C(OCCN2CCN(Cc3cccc4ccccc34)CC2)c2ccc(F)cc2)cc1 | < 1 | 8 | 243 | 31 | 10.1 | 312 | – | – | – | – | –
Fc1ccc(C(OCCN2CCN(Cc3nc4ccccc4[nH]3)CC2)c2ccc(F)cc2)cc1 | 40 | 17 | 256 | 15 | 1.3 | 20 | – | – | – | – | –
Fc1ccc(C(OCCN2CCN(Cc3cc4ccccc4o3)CC2)c2ccc(F)cc2)cc1 | 41 | 45 | 286 | 6.4 | 2.9 | 18.6 | – | – | 12.3 | 17.8 | –
Fc1ccc(C(OCCN2CCN(CCCc3cccs3)CC2)c2ccc(F)cc2)cc1 | 55 | 32 | – | – | 1.8 | 6.1 | 105 | 3.3 | – | – | –
Fc1ccc(C(OCCN2CCN(CCCc3nc4ccccc4[nH]3)CC2)c2ccc(F)cc2)cc1 | 9 | 11 | 28 | 2.5 | 3.2 | 8.1 | – | – | – | – | –
Fc1ccc(C(OCCN2CCN(Cc3cc4ccccc4s3)CC2)c2ccc(F)cc2)cc1 | 36 | 121 | 495 | 4.1 | 8.3 | 34 | – | – | – | – | –
Fc1ccc(C(OCCN2CCN(Cc3ccc4ncccc4c3)CC2)c2ccc(F)cc2)cc1 | – | 9 | 551 | 62 | 1.2 | – | – | – | – | – | –
Fc1ccc(C(OCCN2CCN(C/C=C/c3ccco3)CC2)c2ccc(F)cc2)cc1 | 61 | 62 | – | – | 4 | 7.2 | 109 | – | – | – | –
Fc1ccc(C(OCCN2CCN(CCCc3cccnc3)CC2)c2ccc(F)cc2)cc1 | 321 | 175 | – | – | 1.3 | 20 | 2800 | 16 | – | – | –
c1ccc(C(OCCN2CCN(Cc3cc4ccccc4o3)CC2)c2ccccc2)cc1 | 136 | 110 | 1890 | 17 | 1.3 | 22 | – | – | 31 | 43.6 | –
c1ccc(C(OCCN2CCN(Cc3cc4ccccc4[nH]3)CC2)c2ccccc2)cc1 | 241 | 619 | 668 | 1.1 | 8 | 8.8 | – | – | 2.62 | 2.19 | –
c1ccc(C(OCCN2CCN(CCCc3nc4ccccc4[nH]3)CC2)c2ccccc2)cc1 | 39 | 13 | 309 | 23 | 0.7 | 17 | – | – | – | – | –
c1ccc(C(OCCN2CCN(Cc3cccc4ccccc34)CC2)c2ccccc2)cc1 | < 1 | 3 | 336 | 114 | 3.6 | 406 | – | – | – | – | –
Fc1ccc(C(OCCN2CCN(Cc3ccc4ccccc4c3)CC2)c2ccc(F)cc2)cc1 | 20 | 39 | 312 | 8 | 3.8 | 30 | – | – | – | – | –

SMILES | Ratio [1] | Ratio [2] | IC50 [3] [nM] | IC50 [4] [nM] | Ratio [5] | IC50 [6] [nM] | IC50 [7] [nM] | IC50 [8] [nM] | IC50 [9] [nM] | IC50 [10] [nM] | IC50 [11] [nM]
Fc1ccc(C(OCCN2CCN(Cc3cc4ccccc4[nH]3)CC2)c2ccc(F)cc2)cc1 | 39 | 163 | 119 | 0.7 | 18.6 | 13 | – | – | 1.86 | 2.94 | –
c1ccc(C(OCCN2CCN(CCCc3cccs3)CC2)c2ccccc2)cc1 | 205 | 162 | 842 | 5.2 | 1.9 | 9.7 | – | – | – | – | –
Fc1ccc(C(OCCN2CCN(CCCc3ccco3)CC2)c2ccc(F)cc2)cc1 | 52 | 35 | – | – | 1.3 | 7.9 | 204 | 5.9 | – | – | –
c1ccc(C(OCCN2CCN(Cc3cnc4ccccc4c3)CC2)c2ccccc2)cc1 | 27 | 16 | 1160 | 72 | 1.5 | 111 | – | – | – | – | –
C(=C\c1ccco1)/CN1CCN(CCOC(c2ccccc2)c2ccccc2)CC1 | 281 | 367 | 1840 | 5 | 1.9 | 9.6 | – | – | – | – | –
Fc1ccc(C(OCCN2CCN(C/C=C/c3cccnc3)CC2)c2ccc(F)cc2)cc1 | 46 | 25 | – | – | 1.1 | 14.5 | 334 | 13.6 | – | – | –
Fc1ccc(C(OCCN2CCN(Cc3cnc4ccccc4c3)CC2)c2ccc(F)cc2)cc1 | 12 | 30 | 485 | 16 | 4.6 | 74 | – | – | – | – | –
C(=C\c1cccnc1)/CN1CCN(CCOC(c2ccccc2)c2ccccc2)CC1 | 57 | 61 | 2760 | 44 | 1.5 | 64 | – | – | – | – | –
c1ccc(C(OCCN2CCN(CCCc3ccco3)CC2)c2ccccc2)cc1 | 300 | 234 | 1520 | 6.5 | 1.3 | 8.5 | – | – | – | – | –
c1ccc(C(OCCN2CCN(Cc3cc4ccccc4s3)CC2)c2ccccc2)cc1 | 184 | 131 | 2420 | 18 | 1.1 | 19 | – | – | – | – | –
c1ccc(C(OCCN2CCN(Cc3ccc4ccccc4n3)CC2)c2ccccc2)cc1 | 21 | 10 | 1990 | 199 | 1 | 192 | – | – | – | – | –
C(=C\c1cccs1)/CN1CCN(CCOC(c2ccccc2)c2ccccc2)CC1 | 200 | 184 | 1170 | 6.4 | 1.6 | 10 | – | – | – | – | –
c1ccc(C(OCCN2CCN(Cc3ccc4ncccc4c3)CC2)c2ccccc2)cc1 | 12 | 4 | 845 | 190 | 0.7 | 140 | – | – | – | – | –
Fc1ccc(C(OCCN2CCN(Cc3ccc4ccccc4n3)CC2)c2ccc(F)cc2)cc1 | 3 | < 1 | 51 | 56 | 1.9 | 106 | – | – | – | – | –
c1ccc(CCCN2CCN(CCOC(c3ccccc3)c3ccccc3)CC2)cc1 | – | – | – | – | – | – | – | – | – | – | 17
c1ccc(C(OCCN2CCN(CCCc3cccnc3)CC2)c2ccccc2)cc1 | 53 | 31 | 2420 | 78 | 0.9 | 70 | – | – | – | – | –
